Source: ChEMBL document CHEMBL3826896, “Synthesis of lignan conjugates via cyclopropanation: Antimicrobial and antioxidant studies” (Bioorg Med Chem Lett, 2016)
Converted amounts (≈) assume the structure as drawn.

Tested on: Streptococcus pyogenes
Assay: Antimicrobial activity against Streptococcus pyogenes after 24 hrs by broth dilution method
Assay type: functional
Conditions: not given
How it was run: (§1)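 MIC by broth dilution in triplicate, reported as mean ± SD. Panel: bacteria S. aureus, S. pyogenes, E. coli; fungi C. neoformans, A. niger, A. flavus. Ciprofloxacin served as positive control for bacteria and nystatin for fungi. DMSO was the solvent and solvent control.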

Compared with CCOC(=O)C1C(C(=O)c2cccs2)C1c1ccccc1OC (stereo not given), CCOC(=O)C1C(C(=O)c2cccs2)C1c1ccc(OC)cc1OC (stereo not given) is 4-fold lower in MIC: 100 µg/mL (≈ 303 µM) for the first, 25 µg/mL (≈ 69.4 µM) for the second.

CCOC(=O)C1C(C(=O)c2cccs2)C1c1ccc(OC)c(OC)c1 (stereo not given) and CCOC(=O)C1C(C(=O)c2cccs2)C1c1ccc(OC)cc1 (stereo not given) are the same in MIC: 50 µg/mL (≈ 139 µM) for the first, 50 µg/mL (≈ 151 µM) for the second.

First: O=C(O)c1cn(C2CC2)c2cc(N3CCNCC3)c(F)cc2c1=O [CIPROFLOXACIN]
Second: CCOC(=O)C1C(C(=O)c2cccs2)C1c1ccc(OCC)cc1 (stereo not given)
The MIC of the first is 2-fold higher: 50 µg/mL (≈ 151 µM) for the first, 25 µg/mL (≈ 72.6 µM) for the second.

Tested on: Aspergillus flavus
Assay: Antimicrobial activity against Aspergillus flavus after 72 hrs by broth dilution method
Assay type: functional
Conditions: not given
How it was run: as §1

First: NYSTATIN
Second: CCOC(=O)C1C(C(=O)c2cccs2)C1c1ccccc1OC (stereo not given)
The MIC of the first is 2-fold higher: 50 µg/mL for the first, 25 µg/mL (≈ 75.7 µM) for the second.

CCOC(=O)C1C(C(=O)c2cccs2)C1c1ccc(OC)cc1OC (stereo not given) and CCOC(=O)C1C(C(=O)c2cccs2)C1c1ccc(OC)c(OC)c1 (stereo not given) are the same in MIC: 50 µg/mL (≈ 139 µM) for the first, 50 µg/mL (≈ 139 µM) for the second.

Going from CCOC(=O)C1C(C(=O)c2cccs2)C1c1ccc(OC)cc1 (stereo not given) to CCOC(=O)C1C(C(=O)c2cccs2)C1c1ccc(OCC)cc1 (stereo not given), the MIC falls from 100 µg/mL (≈ 303 µM) to 25 µg/mL (≈ 72.6 µM) (4-fold).

Tested on: not listed separately
Assay: Antioxidant activity assessed as hydroxyl radical scavenging activity at 40 ug/ml after 60 mins relative to control
Assay type: physicochemical
Conditions: 1 h
How it was run: (§2)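 Radical scavenging measured in vitro by DPPH and by hydroxyl radical scavenging assays. Each run in triplicate at five concentrations, reported as mean ± SD of three replicates.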

COc1ccc(O)c(C(C)(C)C)c1.COc1ccc(O)cc1C(C)(C)C [BUTYLATED HYDROXYANISOLE] showed an Activity of 17.95%.

Tested on: Staphylococcus aureus
Assay: Antimicrobial activity against Staphylococcus aureus after 24 hrs by broth dilution method
Assay type: functional
Conditions: not given
How it was run: as §1

Compared with CCOC(=O)C1C(C(=O)c2cccs2)C1c1ccccc1OC (stereo not given), CCOC(=O)C1C(C(=O)c2cccs2)C1c1ccc(OC)cc1OC (stereo not given) is 2-fold lower in MIC: 50 µg/mL (≈ 151 µM) for the first, 25 µg/mL (≈ 69.4 µM) for the second.

Going from CCOC(=O)C1C(C(=O)c2cccs2)C1c1ccc(OC)c(OC)c1 (stereo not given) to CCOC(=O)C1C(C(=O)c2cccs2)C1c1ccc(OC)cc1 (stereo not given), the MIC rises from 25 µg/mL (≈ 69.4 µM) to 50 µg/mL (≈ 151 µM) (2-fold).

For CCOC(=O)C1C(C(=O)c2cccs2)C1c1ccc(OCC)cc1 (stereo not given), the MIC was 12.5 µg/mL (≈ 36.3 µM).

Tested on: Aspergillus niger
Assay: Antimicrobial activity against Aspergillus niger after 72 hrs by broth dilution method
Assay type: functional
Conditions: not given
How it was run: as §1

First: NYSTATIN
Second: CCOC(=O)C1C(C(=O)c2cccs2)C1c1ccccc1OC (stereo not given)
The MIC of the first is 1.5-fold lower: 50 µg/mL for the first, 75 µg/mL (≈ 227 µM) for the second.

Compared with CCOC(=O)C1C(C(=O)c2cccs2)C1c1ccc(OC)cc1OC (stereo not given), CCOC(=O)C1C(C(=O)c2cccs2)C1c1ccc(OC)c(OC)c1 (stereo not given) is 2-fold lower in MIC: 50 µg/mL (≈ 139 µM) for the first, 25 µg/mL (≈ 69.4 µM) for the second.

Going from CCOC(=O)C1C(C(=O)c2cccs2)C1c1ccc(OC)cc1 (stereo not given) to CCOC(=O)C1C(C(=O)c2cccs2)C1c1ccc(OCC)cc1 (stereo not given), the MIC falls from 100 µg/mL (≈ 303 µM) to 12.5 µg/mL (≈ 36.3 µM) (8-fold).

Tested on: not listed separately
Assay: Antioxidant activity assessed as hydroxyl radical scavenging activity at 80 ug/ml after 60 mins relative to control
Assay type: physicochemical
Conditions: 1 h
How it was run: as §2

COc1ccc(O)c(C(C)(C)C)c1.COc1ccc(O)cc1C(C)(C)C [BUTYLATED HYDROXYANISOLE] showed an Activity of 32.03%.

Tested on: not listed separately
Assay: Antioxidant activity assessed as hydroxyl radical scavenging activity at 100 ug/ml after 60 mins relative to control
Assay type: physicochemical
Conditions: 1 h
How it was run: as §2

Compound COc1ccc(O)c(C(C)(C)C)c1.COc1ccc(O)cc1C(C)(C)C [BUTYLATED HYDROXYANISOLE] has an Activity of 36.87%.

Tested on: Escherichia coli
Assay: Antimicrobial activity against Escherichia coli after 24 hrs by broth dilution method
Assay type: functional
Conditions: not given
How it was run: as §1

First: CCOC(=O)C1C(C(=O)c2cccs2)C1c1ccccc1OC (stereo not given)
Second: CCOC(=O)C1C(C(=O)c2cccs2)C1c1ccc(OC)cc1OC (stereo not given)
The MIC of the first is 3-fold higher: 75 µg/mL (≈ 227 µM) for the first, 25 µg/mL (≈ 69.4 µM) for the second.

Compared with CCOC(=O)C1C(C(=O)c2cccs2)C1c1ccc(OC)c(OC)c1 (stereo not given), CCOC(=O)C1C(C(=O)c2cccs2)C1c1ccc(OC)cc1 (stereo not given) is 2-fold higher in MIC: 25 µg/mL (≈ 69.4 µM) for the first, 50 µg/mL (≈ 151 µM) for the second.

O=C(O)c1cn(C2CC2)c2cc(N3CCNCC3)c(F)cc2c1=O [CIPROFLOXACIN] and CCOC(=O)C1C(C(=O)c2cccs2)C1c1ccc(OCC)cc1 (stereo not given) are the same in MIC: 25 µg/mL (≈ 75.4 µM) for the first, 25 µg/mL (≈ 72.6 µM) for the second.

Tested on: not listed separately
Assay: Antioxidant activity assessed as hydroxyl radical scavenging activity at 60 ug/ml after 60 mins relative to control
Assay type: physicochemical
Conditions: 1 h
How it was run: as §2

For COc1ccc(O)c(C(C)(C)C)c1.COc1ccc(O)cc1C(C)(C)C [BUTYLATED HYDROXYANISOLE], the Activity was 25.58%.

Tested on: not listed separately
Assay: Antioxidant activity assessed as hydroxyl radical scavenging activity at 20 ug/ml after 60 mins relative to control
Assay type: physicochemical
Conditions: 1 h
How it was run: as §2

COc1ccc(O)c(C(C)(C)C)c1.COc1ccc(O)cc1C(C)(C)C [BUTYLATED HYDROXYANISOLE] showed an Activity of 13.87%.

Tested on: Cryptococcus neoformans
Assay: Antimicrobial activity against Cryptococcus neoformans after 72 hrs by broth dilution method
Assay type: functional
Conditions: not given
How it was run: as §1

Compared with NYSTATIN, CCOC(=O)C1C(C(=O)c2cccs2)C1c1ccccc1OC (stereo not given) is 3-fold higher in MIC: 25 µg/mL for the first, 75 µg/mL (≈ 227 µM) for the second.

CCOC(=O)C1C(C(=O)c2cccs2)C1c1ccc(OC)cc1OC (stereo not given) and CCOC(=O)C1C(C(=O)c2cccs2)C1c1ccc(OC)c(OC)c1 (stereo not given) are the same in MIC: 25 µg/mL (≈ 69.4 µM) for the first, 25 µg/mL (≈ 69.4 µM) for the second.

First: CCOC(=O)C1C(C(=O)c2cccs2)C1c1ccc(OC)cc1 (stereo not given)
Second: CCOC(=O)C1C(C(=O)c2cccs2)C1c1ccc(OCC)cc1 (stereo not given)
The MIC of the first is 4-fold higher: 50 µg/mL (≈ 151 µM) for the first, 12.5 µg/mL (≈ 36.3 µM) for the second.
